Source: ChEMBL document CHEMBL1255404, “Spread of OXA-48-encoding plasmid in Turkey and beyond” (2010)
Values after ≈ are worked out from the molar mass of the structure shown.

Columns and labels:
Assay type in all cases: functional
Enterobacter cloacae [1] = test: Antimicrobial activity against Enterobacter cloacae isolate 2 expressing beta-lactamase OXA-48 and SHV-5 by Etest method
Klebsiella pneumoniae [2] = test: Antimicrobial activity against Klebsiella pneumoniae isolate Kp6A expressing beta-lactamase OXA-48 and TEM-150 by Etest method
Escherichia coli [3] = test: Antimicrobial activity against Escherichia coli isolate J53 by Etest method
Summary of the method: (§1)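 β-Lactam MICs read with Etest strips. Strains are E. coli J53 recipient and J53 transconjugants carrying OXA-48-positive plasmids recovered from clinical enterobacterial isolates.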

Escherichia coli [4] = test: Antimicrobial activity against Escherichia coli isolate J53 harboring pCF containing beta-lactamase OXA-48 located within transposon Tn1999 by Etest method; summary of the method: as §1
Escherichia coli [5] = test: Antimicrobial activity against Escherichia coli isolate J53 harboring p5A containing beta-lactamase OXA-48 located within transposon Tn1999 by Etest method; summary of the method: as §1
Escherichia coli [6] = test: Antimicrobial activity against Escherichia coli isolate TOP10 by Etest method
Summary of the method: (§2)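 β-Lactam MICs read with Etest strips. Strains are E. coli TOP10 host and TOP10 transformants made with plasmid DNA extract when conjugation failed. Transformants were selected on LB agar with ticarcillin 50 μg/ml.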

Escherichia coli [7] = test: Antimicrobial activity against Escherichia coli isolate J53 harboring pEcA containing beta-lactamase OXA-48 located within transposon Tn1999.2 by Etest method; summary of the method: as §1
Escherichia coli [8] = test: Antimicrobial activity against Escherichia coli isolate J53 harboring pI-1 containing beta-lactamase OXA-48 located within transposon Tn1999.2 by Etest method; summary of the method: as §1
Escherichia coli [9] = test: Antimicrobial activity against Escherichia coli isolate J53 harboring pL containing beta-lactamase OXA-48 located within transposon Tn1999.2 by Etest method; summary of the method: as §1
Escherichia coli [10] = test: Antimicrobial activity against Escherichia coli isolate J53 harboring pI-2 containing beta-lactamase OXA-48 located within transposon Tn1999.2 by Etest method; summary of the method: as §1
Klebsiella pneumoniae [11] = test: Antimicrobial activity against Klebsiella pneumoniae isolate Kp7A expressing beta-lactamase OXA-48 by Etest method
Summary of the method: (§3)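 MICs of β-lactams read from Etest strips. The test organisms are carbapenem-resistant, OXA-48-positive clinical Enterobacteriaceae isolates recovered from Turkey, Lebanon, Egypt, France and Belgium.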

Escherichia coli [12] = test: Antimicrobial activity against Escherichia coli isolate TOP10 harboring pPR containing beta-lactamase and TEM-101 by Etest method; summary of the method: as §2
Klebsiella pneumoniae [13] = test: Antimicrobial activity against Klebsiella pneumoniae isolate KpI-2 expressing beta-lactamase OXA-48 and CTX-M-15 by Etest method
Escherichia coli [14] = test: Antimicrobial activity against Escherichia coli isolate J53 harboring p3A containing beta-lactamase OXA-48 located within transposon Tn1999 by Etest method; summary of the method: as §1
Escherichia coli [15] = test: Antimicrobial activity against Escherichia coli isolate A expressing beta-lactamase OXA-48 and TEM-150 by Etest method
Escherichia coli [16] = test: Antimicrobial activity against Escherichia coli isolate TOP10 harboring pBIC containing beta-lactamase OXA-48 located within transposon Tn1999.2 by Etest method; summary of the method: as §2
Escherichia coli [17] = test: Antimicrobial activity against Escherichia coli isolate J53 harboring p4A containing beta-lactamase OXA-48 located within transposon Tn1999 by Etest method; summary of the method: as §1
Escherichia coli [18] = test: Antimicrobial activity against Escherichia coli isolate J53 harboring p7A containing beta-lactamase OXA-48 located within transposon Tn1999 by Etest method; summary of the method: as §1
Klebsiella pneumoniae [19] = test: Antimicrobial activity against Klebsiella pneumoniae isolate Kp3A expressing beta-lactamase OXA-48 by Etest method; summary of the method: as §3
Klebsiella pneumoniae [20] = test: Antimicrobial activity against Klebsiella pneumoniae isolate Kp4A expressing beta-lactamase OXA-48 and CTX-M-15 by Etest method
Escherichia coli [21] = test: Antimicrobial activity against Escherichia coli isolate J53 harboring pE containing beta-lactamase OXA-48 located within transposon Tn1999.2 by Etest method; summary of the method: as §1
Escherichia coli [22] = test: Antimicrobial activity against Escherichia coli isolate J53 harboring pEnc2 containing beta-lactamase OXA-48 located within transposon Tn1999 by Etest method; summary of the method: as §1
Escherichia coli [23] = test: Antimicrobial activity against Escherichia coli isolate J53 harboring p6A containing beta-lactamase OXA-48 located within transposon Tn1999 by Etest method; summary of the method: as §1
Klebsiella pneumoniae [24] = test: Antimicrobial activity against Klebsiella pneumoniae isolate Kp11978 expressing beta-lactamase OXA-48, SHV-2a and TEM-1 by Etest method
Klebsiella pneumoniae [25] = test: Antimicrobial activity against Klebsiella pneumoniae isolate KpB expressing OXA-48 and CTX-M-15 by Etest method
Enterobacter cloacae [26] = test: Antimicrobial activity against Enterobacter cloacae isolate 1 expressing beta-lactamase OXA-48 and SHV-5 by Etest method
Klebsiella pneumoniae [27] = test: Antimicrobial activity against Klebsiella pneumoniae isolate KpL expressing beta-lactamase OXA-48 by Etest method
Escherichia coli [28] = test: Antimicrobial activity against Escherichia coli isolate J53 harboring pEnc1 containing beta-lactamase OXA-48 located within transposon Tn1999 by Etest method; summary of the method: as §1
Escherichia coli [29] = test: Antimicrobial activity against Escherichia coli isolate J53 harboring pBb containing beta-lactamase OXA-48 located within transposon Tn1999.2 by Etest method; summary of the method: as §1
Providencia rettgeri = test: Antimicrobial activity against Providencia rettgeri isolate expressing beta-lactamase OXA-48 and TEM-101 by Etest method
Citrobacter freundii = test: Antimicrobial activity against Citrobacter freundii isolate expressing beta-lactamase OXA-48 by Etest method
Klebsiella pneumoniae [30] = test: Antimicrobial activity against Klebsiella pneumoniae isolate Kp5A expressing beta-lactamase OXA-48 and SHV-5 by Etest method
Klebsiella pneumoniae [31] = test: Antimicrobial activity against Klebsiella pneumoniae isolate KpBEL expressing beta-lactamase OXA-48 by Etest method; summary of the method: as §3
Klebsiella pneumoniae [32] = test: Antimicrobial activity against Klebsiella pneumoniae isolate KpE expressing beta-lactamase OXA-48 and CTX-M-15 by Etest method
Escherichia coli [33] = test: Antimicrobial activity against Escherichia coli isolate J53 harboring pBEL containing beta-lactamase OXA-48 located within transposon Tn1999.2 by Etest method; summary of the method: as §1
Klebsiella pneumoniae [34] = test: Antimicrobial activity against Klebsiella pneumoniae isolate KpI-1 expressing beta-lactamase OXA-48 and CTX-M-15 by Etest method
Klebsiella pneumoniae [35] = test: Antimicrobial activity against Klebsiella pneumoniae isolate KpBIC expressing beta-lactamase OXA-48 by Etest method; summary of the method: as §3
Escherichia coli [36] = test: Antimicrobial activity against Escherichia coli isolate J53 harboring pA-1 containing beta-lactamase OXA-48 located within transposon Tn1999 by Etest method; summary of the method: as §1

With `CCN1CCN(C(=O)N[C@@H](C(=O)N[C@@H]2C(=O)N3[C@@H]2SC(C)(C)[C@@H]3C(=O)O)c2ccccc2)C(=O)C1=O` [PIPERACILLIN] the MIC (Enterobacter cloacae [1]) was > 512 µg/mL, the MIC (Klebsiella pneumoniae [2]) was > 512 µg/mL and the MIC (Escherichia coli [3]) was 1 µg/mL (≈ 1.93 µM). The MIC (Escherichia coli [4]) was > 512 µg/mL, the MIC (Escherichia coli [5]) was > 512 µg/mL and the MIC (Escherichia coli [6]) was 2 µg/mL (≈ 3.86 µM). The MIC (Escherichia coli [7]) was 128 µg/mL (≈ 247 µM), the MIC (Escherichia coli [8]) was 512 µg/mL (≈ 989 µM) and the MIC (Escherichia coli [9]) was 64 µg/mL (≈ 124 µM). The MIC (Escherichia coli [10]) was 512 µg/mL (≈ 989 µM), the MIC (Klebsiella pneumoniae [11]) was > 512 µg/mL and the MIC (Escherichia coli [12]) was 128 µg/mL (≈ 247 µM). The MIC (Klebsiella pneumoniae [13]) was > 512 µg/mL, the MIC (Escherichia coli [14]) was 512 µg/mL (≈ 989 µM) and the MIC (Escherichia coli [15]) was > 256 µg/mL. For the same compound, the MIC (Escherichia coli [16]) was > 512 µg/mL, the MIC (Escherichia coli [17]) was > 512 µg/mL and the MIC (Escherichia coli [18]) was > 512 µg/mL. The MIC (Klebsiella pneumoniae [19]) was > 512 µg/mL, the MIC (Klebsiella pneumoniae [20]) was > 512 µg/mL and the MIC (Escherichia coli [21]) was 512 µg/mL (≈ 989 µM). For the same compound, the MIC (Escherichia coli [22]) was > 512 µg/mL, the MIC (Escherichia coli [23]) was > 512 µg/mL and the MIC (Klebsiella pneumoniae [24]) was > 512 µg/mL. The MIC (Klebsiella pneumoniae [25]) was > 512 µg/mL, the MIC (Enterobacter cloacae [26]) was > 512 µg/mL and the MIC (Klebsiella pneumoniae [27]) was 96 µg/mL (≈ 185 µM). For the same compound, the MIC (Escherichia coli [28]) was > 512 µg/mL, the MIC (Escherichia coli [29]) was > 512 µg/mL and the MIC (Providencia rettgeri) was > 256 µg/mL. For the same compound, the MIC (Citrobacter freundii) was > 512 µg/mL, the MIC (Klebsiella pneumoniae [30]) was > 512 µg/mL and the MIC (Klebsiella pneumoniae [31]) was > 256 µg/mL. The MIC (Klebsiella pneumoniae [32]) was > 512 µg/mL, the MIC (Escherichia coli [33]) was 128 µg/mL (≈ 247 µM) and the MIC (Klebsiella pneumoniae [34]) was > 512 µg/mL. The MIC (Klebsiella pneumoniae [35]) was > 512 µg/mL and the MIC (Escherichia coli [36]) was 8 µg/mL (≈ 15.5 µM).
